Assay results: ChEMBL document CHEMBL3407478, “Development of a series of aryl pyrimidine kynurenine monooxygenase inhibitors as potential therapeutic agents for the treatment of Huntington's disease” (J Med Chem, 2015)
The source made the active and inactive calls. No cut-off for these calls is given here.

How the values were obtained:
[1] = Permeability from apical to basolateral side in human Caco2 cells; assay type: ADME, cell-based; details: Caco-2, read-out: permeability
[2] = target: Kynurenine 3-monooxygenase (Mus musculus, UniProt Q91WN4); test: Inhibition of mouse KMO assessed as conversion of kynurenine to 3-hydroxykynurenine by LC-MS/MS analysis
In short: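 Mitochondrial fractions from mouse or rat liver tissue used as KMO source. Conversion of kynurenine to 3-hydroxykynurenine quantified by LC-MS/MS; IC50 averaged from triplicate tests.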

[3] = Volume of distribution at steady state in Sprague-Dawley rat plasma at 6.2 mg equivalents/kg, iv; assay type: ADME, cell-free; details: read-out: Vdss
In short: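 Nonfasted male Sprague-Dawley rats (300−370 g). Single iv tail-vein dose of 6.2 mg equiv/kg (1.24 mg equiv/mL in DMSO:PEG400:water 10:40:50) or oral gavage of 12 mg equiv/kg (1.20 mg equiv/mL in 10% hydroxypropyl-β-cyclodextrin). Terminal bleeds under isoflurane (N = 3) at 0.083−24 h; heparin plasma; tissues snap-frozen.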

Plasma [4] = test: Dose normalized AUC (0 to infinity) in Sprague-Dawley rat plasma at 12 mg equivalents/kg, po; assay type: ADME, cell-free
Plasma [5] = test: Dose normalized Cmax in Sprague-Dawley rat plasma at 12 mg equivalents/kg, po after 1 hr; assay type: ADME, organism-based; details: in vivo
[6] = Half life in Sprague-Dawley rat plasma at 12 mg equivalents/kg, po; assay type: ADME, cell-free
Brain [7] = test: Dose normalized AUC (0 to infinity) in Sprague-Dawley rat brain at 6.2 mg equivalents/kg, iv; assay type: ADME, tissue-based; details: in vivo
Brain [8] = test: Dose normalized Cmax in Sprague-Dawley rat brain at 6.2 mg equivalents/kg, iv; assay type: ADME, tissue-based; details: in vivo
Brain [9] = test: Dose normalized AUC (0 to infinity) in Sprague-Dawley rat brain at 12 mg equivalents/kg, po; assay type: ADME, tissue-based; details: in vivo
Brain [10] = test: Dose normalized Cmax in Sprague-Dawley rat brain at 12 mg equivalents/kg, po; assay type: ADME, tissue-based; details: in vivo
Plasma [11] = test: Dose normalized Cmax in Sprague-Dawley rat plasma at 10 mg equivalents/kg, po after 0.25 to 12 hrs; assay type: ADME, organism-based; details: in vivo
In short: (§1)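 Male Sprague-Dawley rats given a single oral dose of 10 mg equiv/kg as a 2 mg equiv/mL solution in 10% hydroxypropyl-β-cyclodextrin. Plasma, liver, kidney, cortex, striatum and CSF levels were measured from 0.25 to 12 h. Brain tissue was taken from nonperfused brains. CSF AUCN covers 0–8 h because the elimination phase was undefined.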

[12] = Tmax in Sprague-Dawley rat plasma at 10 mg equivalents/kg, po after 0.25 to 12 hrs; assay type: ADME, organism-based
In short: (§2)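 Fed male Sprague-Dawley rats given a single oral dose of 10 mg equiv/kg as 2 mg equiv/mL in 10% hydroxypropyl-β-cyclodextrin. Plasma, CSF, kidney, liver, and cortex and striatum from nonperfused brains sampled from 0.25 to 12 h.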

[13] = Half life in Sprague-Dawley rat plasma at 10 mg equivalents/kg, po after 0.25 to 12 hrs; assay type: ADME, organism-based; in short: as §1
Cerebrospinal fluid = test: Dose normalized Cmax in Sprague-Dawley rat CSF at 10 mg equivalents/kg, po after 0.25 to 12 hrs; assay type: ADME, organism-based; details: in vivo; in short: as §1
Cortex = test: Dose normalized Cmax in Sprague-Dawley rat cortex at 10 mg equivalents/kg, po after 0.25 to 12 hrs; assay type: ADME, organism-based; details: in vivo; in short: as §1
[14] = Half life in Sprague-Dawley rat cortex at 10 mg equivalents/kg, po after 0.25 to 12 hrs; assay type: ADME, organism-based
In short: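 Nonfasted male Sprague-Dawley rats; single oral dose 10 mg equiv/kg as 2 mg equiv/mL solution in 10% hydroxypropyl-β-cyclodextrin. Cortex taken from nonperfused brains, sampled 0.25 to 12 h after dosing. Drug measured by LC-MS/MS; half-life derived from concentration-time profile.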

Striatum = test: Dose normalized AUC (0 to infinity) in Sprague-Dawley rat striatum at 10 mg equivalents/kg, po after 0.25 to 12 hrs; assay type: ADME, organism-based; details: in vivo; in short: as §1
[15] = Tmax in Sprague-Dawley rat striatum at 10 mg equivalents/kg, po after 0.25 to 12 hrs; assay type: ADME, organism-based; in short: as §2
[16] = Half life in Sprague-Dawley rat striatum at 10 mg equivalents/kg, po after 0.25 to 12 hrs; assay type: ADME, organism-based; in short: as §1
Brain [17] = test: Dose normalized AUC (0 to infinity) in wild-type FVB/N mouse brain at 5 mg equivalents/kg, iv by LC-MS/MS analysis; assay type: ADME, organism-based; details: in vivo
In short: (§3)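 Male mice given a single 5 mg equiv/kg iv bolus: FVB wild type, Bcrp(−/−), Mdr1a/b(−/−) and Mdr1a/b(−/−)/Bcrp(−/−). Brain and plasma concentration–time profiles were used to derive dose-normalized AUC (0–infinity).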

Plasma [18] = test: Dose normalized AUC (0 to infinity) in MDR1a knock out FVB/N mouse plasma at 5 mg equivalents/kg, iv by LC-MS/MS analysis; assay type: ADME, organism-based; details: in vivo; in short: as §3
[19] = Fraction unbound in mouse plasma; assay type: ADME, cell-free
Rattus norvegicus [20] = test: Inhibition of KMO in Sprague-Dawley rat plasma assessed as time duration for elevation in kynurenine plasma level at 10 mg/kg, po by […] analysis; assay type: functional
In short: (§4)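 Sprague-Dawley rats given a single 10 mg/kg oral dose. KYN, 3-HK, KYNA and AA were quantified in plasma by LC-MS/MS at multiple time points.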

Rattus norvegicus [21] = test: Inhibition of KMO in Sprague-Dawley rat plasma assessed as time duration for elevation in kynurenic acid plasma level at 10 mg/kg, po by […] analysis; assay type: functional; in short: as §4
Rattus norvegicus [22] = test: Inhibition of KMO in Sprague-Dawley rat plasma assessed as time duration for elevation in anthranilic acid plasma level at 10 mg/kg, po by […] analysis; assay type: functional; in short: as §4
Rattus norvegicus [23] = test: Inhibition of KMO in Sprague-Dawley rat plasma assessed as time duration for reduction in 3-HK plasma level at 10 mg/kg, po by […] analysis; assay type: functional; in short: as §4
[24] = AUC (0 to 240 mins) in Sprague-Dawley rat striatal extracellular fluid at 10 mg/kg, po by […] analysis; assay type: ADME, organism-based; set-up: time < 4 hr, dose 10 mg/kg, route oral
In short: (§5)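 Freely moving Sprague-Dawley rats given 10 mg/kg po, with a microdialysis probe implanted in the striatum. Dialysate was sampled over 0–240 min for free compound and for KYN, KYNA, AA and 3-HK, quantified by LC-MS/MS. Metabolite changes were compared with t = 0 min by 2-way ANOVA.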

Rattus norvegicus [25] = test: Inhibition of KMO in Sprague-Dawley rat striatum brain microdialysate assessed as time duration for elevation in kynurenine level at 10 mg/kg, po by […] analysis; assay type: functional; in short: as §5
Rattus norvegicus [26] = test: Inhibition of KMO in Sprague-Dawley rat striatum brain microdialysate assessed as time duration for elevation in anthranilic acid level at 10 mg/kg, po by […] analysis; assay type: functional; in short: as §5
Rattus norvegicus [27] = test: Inhibition of KMO in po dosed Sprague-Dawley rat plasma assessed as elevation in kynurenine plasma level by […] analysis; assay type: functional, organism-based
Rattus norvegicus [28] = test: Inhibition of KMO in po dosed Sprague-Dawley rat plasma assessed as elevation in anthranilic acid plasma level by […] analysis; assay type: functional, organism-based
Rattus norvegicus [29] = test: Inhibition of KMO in po dosed Sprague-Dawley rat plasma assessed as reduction in 3-hydroxykynurenice acid plasma level by […] analysis; assay type: functional, organism-based
[30] = Oral bioavailability in Sprague-Dawley rat plasma at 12 mg equivalents/kg

Kynurenine 3-monooxygenase, sequence (Q91WN4 whole entry): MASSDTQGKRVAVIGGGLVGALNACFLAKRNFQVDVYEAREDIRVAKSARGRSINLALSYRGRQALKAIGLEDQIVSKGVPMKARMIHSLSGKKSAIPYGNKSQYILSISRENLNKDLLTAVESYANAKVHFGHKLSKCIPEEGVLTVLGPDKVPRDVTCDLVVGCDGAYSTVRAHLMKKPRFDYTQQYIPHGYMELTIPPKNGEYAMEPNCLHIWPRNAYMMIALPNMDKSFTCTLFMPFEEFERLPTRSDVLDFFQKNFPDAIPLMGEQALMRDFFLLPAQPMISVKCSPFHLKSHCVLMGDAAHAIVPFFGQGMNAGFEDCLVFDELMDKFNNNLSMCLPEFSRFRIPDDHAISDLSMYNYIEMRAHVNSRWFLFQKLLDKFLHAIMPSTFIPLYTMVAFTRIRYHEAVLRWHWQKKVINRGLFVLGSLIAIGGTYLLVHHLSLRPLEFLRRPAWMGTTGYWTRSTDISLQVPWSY

`O=C(O)c1cc(-c2ccc(OC3CC3)c(Cl)c2)ncn1` gave a Papp A→B [1] of 18.7 ×10⁻⁶ cm/s, an IC50 [2] of 5.1 nM and a Vd [3] of 0.32 L/kg. The AUC/dose (Plasma [4]) was 7.6 µM·kg·h/mg, the Cmax/dose (Plasma [5]) was 1.9 µM·kg/mg and the half-life [6] was 2.4 h. It also gave an AUC/dose (Brain [7]) of 0.23 µM·kg·h/mg, a Cmax/dose (Brain [8]) of 0.25 µM·kg/mg and an AUC/dose (Brain [9]) of 0.12 µM·kg·h/mg. The Cmax/dose (Brain [10]) was 0.035 µM·kg/mg, the Cmax/dose (Plasma [11]) was 2.6 µM·kg/mg and the Tmax [12] was 0.5 h. It also gave a half-life [13] of 1.7 h, a Cmax/dose (Cerebrospinal fluid) of 0.011 µM·kg/mg and a Cmax/dose (Cortex) of 0.03 µM·kg/mg. The half-life [14] was 1.9 h, the AUC/dose (Striatum) was 0.1 µM·kg·h/mg and the Tmax [15] was 0.5 h. It also gave a half-life [16] of 2.3 h, an AUC/dose (Brain [17]) of 0.066 µM·kg·h/mg and an AUC/dose (Plasma [18]) of 2.6 µM·kg·h/mg. It also gave a fraction unbound [19] of 0.036, a Time (Rattus norvegicus [20]) of 8 h and a Time (Rattus norvegicus [21]) of 8 h. The Time (Rattus norvegicus [22]) was 8 h, the Time (Rattus norvegicus [23]) was 8 h and the AUC(0-t) at 4 h [24] was 0.066 µM·h. The Time (Rattus norvegicus [25]) was 40 min, the Time (Rattus norvegicus [26]) was 40 min and the inhibition (Rattus norvegicus [27]) was “Dose-dependent effect”. For the same compound, the inhibition (Rattus norvegicus [28]) was “Dose-dependent effect”, the inhibition (Rattus norvegicus [29]) was “Active” and the bioavailability [30] was 64%.
